Screens from PubChem.
aSyn UTR inh: MLPCN primary screen, SNCA 5' untranslated region | 300,000 tested, 0.82% active | inhibition, % (tested at 7.5 µM) | alpha-synuclein 5'UTR reporter, inhibitor activity | AID 1813, 2009; in the data active = inhibition above about 60%;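 also: H4 neuroglioblastoma cells stably carrying SNCA 5'UTR luciferase fusion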
Jurkat NFkB inh: inhibitors of induced NF-kB luciferase reporter, primary screen, TCR NF-kB activation inhibitor project, cell-based, luminescence, uHTS; 330,000 tested, 0.53% active; AID 435003, 2010; Jurkat, PMA/ionomycin-induced NF-kB luciferase reporter; inhibition, % at 4 µM; in the data active = inhibition above about 50%
VIM-2 inhibitor: VIM-2 metallo-beta-lactamase inhibitors, primary screen, biochemical, epi-absorbance readout, Pseudomonas aeruginosa enzyme; inhibition, % at 5.6 µM; purified VIM-2, nitrocefin hydrolysis, epi-absorbance fluorescence; AID 1527, 2009; 290,000 tested, 0.89% active;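 active = inhibition above the mean of all tested compounds plus 3 SD, cutoff set per screening run, cut at about 7.5% in these data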;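 also: red hydrolysis product quenches plate fluorescence so inhibitors raise well fluorescence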
IMP-1 inh: IMP-1 metallo-beta-lactamase inhibitors, primary screen, biochemical, epi-absorbance readout, Pseudomonas aeruginosa enzyme; metallo-beta-lactamase IMP-1 (Pseudomonas aeruginosa); purified IMP-1, nitrocefin hydrolysis, epi-absorbance fluorescence; inhibition, % at 5.6 µM; 290,000 tested, 0.45% active; AID 1556, 2009;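 active = inhibition above the mean plus 3 SD of all compounds in the same screening run, cut at about 4.5% in these data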
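System: purified IMP-1 / Input: IMP-1 dispensed at 0.2 nM / Medium: 50 mM HEPES pH 7.1, 50 µM ZnSO4, 0.05% Brij 35 / Timing: 15 min enzyme–compound preincubation, then 25 min nitrocefin reaction, 25 °C / Technique: plate fluorescence quenching by hydrolysis product, ex 480/em 530 nm / Repeats: singlicate testing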
Mdm2 MdmX PPI: inhibitors of human Mdm2-MdmX association, primary screen, cell-based, luminescence, split luciferase, SaOS-2, uHTS; SaOS-2 split-luciferase Mdm2/MdmX complementation; AID 485346, 2010; inhibition, % at 8 µM; 330,000 tested, 3% active;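 active = inhibition of at least 50% at 8 µM in the primary screen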
697 NFkB inh: inhibitors of PMA/ionomycin-induced NF-kB reporter, 697 cells, primary screen, B-cell NF-kB inhibitor project, cell-based, luminescence, uHTS; inhibition, % at 4 µM; 697 B-cell NF-kB luciferase reporter, 16 h; 330,000 tested, 0.33% active; in the data active = inhibition above about 35%
Jurkat NFkB conf: PMA/ionomycin-induced NF-kB reporter inhibitors, Jurkat retest, confirmation, T-cell NF-kB inhibitor project, cell-based, luminescence, single concentration. Jurkat NF-kB luciferase, 16 h. 2,700 tested, 27% active. shares compounds with Jurkat NFkB inh. inhibition, % at 4 µM;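 active = inhibition reaching about 45% at 4 µM in either replicate, limit read from the data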
697 NFkB conf: PMA/ionomycin-induced NF-kB reporter inhibitors, 697 retest, confirmation, B-cell NF-kB inhibitor project, cell-based, luminescence, single concentration; shares compounds with 697 NFkB inh; 697 B-cell NF-kB luciferase, 16 h; inhibition, % at 4 µM; 2,000 tested, 35% active; AID 449746, 2010; in the data active = inhibition mostly above about 28%, no sharp cut-off; inactive = mostly below about 22%
Mdm2-MdmX conf: Mdm2-MdmX complex disruptors, retested hits, confirmation, luminescence, single concentration; 10,000 tested, 55% active; AID 489028, 2010; inhibition, % at 8 µM; Mdm2-MdmX binding, luminescent assay; shares compounds with Mdm2 MdmX PPI; in the data active = inhibition above about 40%
Full FLuc ctr: full-length luciferase signal inhibition, confirmation, counter-screen for Mdm2/MdmX interaction inhibitor project, cell-based, single concentration, SaOS-2 | inhibition, % at 8 µM | AID 504607, 2011 | shares compounds with Mdm2 MdmX PPI | 6,200 tested, 77% active | SaOS-2 full-length luciferase counterscreen, luminescence;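 active = mean inhibition at 8 µM reaching about 37%, which flags the compound as non-specific, limit read from the data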;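 also: p53-null SaOS-2 cells with luciferase driven by a doxycycline-inducible promoter; compound on cells about two nights before reading with doxycycline added after day one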
Of the large screens only hits and unclear results are named; the others gave an inactive call (follow-up assays come after a bar, where shown). Rows were chosen to be rich in hits. Some 4.7% of all compounds tested hit in one or more screens of this group.

COC(=O)c1nn(-c2ccc3c(c2)CCN3C(C)=O)cc1O	aSyn UTR inh 90.6, Jurkat NFkB inh 53.2, Mdm2 MdmX PPI 50.7 | Jurkat NFkB conf 66.8 | Mdm2-MdmX conf 67.8 | Full FLuc ctr inactive
O=C(CN1C(=O)c2ccccc2S1(=O)=O)c1ccc2c(c1)OCCCO2	aSyn UTR inh 114.4, Jurkat NFkB inh 95.7, Mdm2 MdmX PPI 94.9, 697 NFkB inh 94.5 | Jurkat NFkB conf 93.7 | 697 NFkB conf 88.6 | Mdm2-MdmX conf 81.0 | Full FLuc ctr 56.2
COc1cc2c(c(OC)c1OC)-c1ccc(OC)c(=O)cc1[C@@H](N(C)CC#CCO)CC2	aSyn UTR inh 87.2, Jurkat NFkB inh 62.7, Mdm2 MdmX PPI 51.0 | Jurkat NFkB conf 61.7 | Mdm2-MdmX conf 52.8 | Full FLuc ctr 117.5
CN1CCC(OC(=O)c2ccccc2)CC1	none
NNc1nc(-c2ccccc2)cc(-c2ccccc2O)n1	none
COc1ccccc1NC(=O)C1=C(C)NC2=C(C(=O)CCC2)C1c1ccc2c(c1)OCO2 (configuration not stated)	none
COc1cc([C@@H]2c3cc4c(cc3[C@H](O)[C@H]3COC(=O)[C@H]23)OCO4)cc(OC)c1OC	aSyn UTR inh 95, Jurkat NFkB inh 73, Mdm2 MdmX PPI 75 | Jurkat NFkB conf 62 | 697 NFkB conf inactive | Mdm2-MdmX conf 54 | Full FLuc ctr 126
COc1ccc(OC)c2sc(N(CCCN(C)C)C(=O)c3ccc(S(=O)(=O)N4CCc5ccccc5C4)cc3)nc12	aSyn UTR inh 100.3, Jurkat NFkB inh 93.5, Mdm2 MdmX PPI 99.4 (no result: VIM-2 inhibitor, IMP-1 inh) | Jurkat NFkB conf inactive | Mdm2-MdmX conf 99.8 | Full FLuc ctr inactive
COc1ccccc1Cn1[nH]nnc1=S	none
Cc1cc(-c2ccc(S(=O)(=O)N3CCN(c4ccccc4F)CC3)s2)on1	none
CC(=O)c1cccc(NC(=O)c2cnn3ccccc23)c1	none
O=C(/C=C/c1cccc([N+](=O)[O-])c1)n1cnc2ccccc21	Jurkat NFkB inh 71.3, Mdm2 MdmX PPI 100.3 | Jurkat NFkB conf inactive | Mdm2-MdmX conf 93.8 | Full FLuc ctr inactive
CCC(=O)Nc1cccc(-c2ccc(N3CCC(C)CC3)nn2)c1	none | 697 NFkB conf inactive
COC(=O)c1ccccc1NC(=O)c1ccc2c(c1)OCCO2	none
CCc1c(C)nc(Nc2nc(C)c3ccc(OC)cc3n2)[nH]c1=O	none
C/C(=N\NC(=O)c1ccc(Cl)cc1)c1ccccn1	Jurkat NFkB inh 98, Mdm2 MdmX PPI 96 | Jurkat NFkB conf inactive | Mdm2-MdmX conf inactive
